Data: the EternaBench riboswitch data

Columns and labels:
MS2 coat protein [1] = assay: apparent Kd, MS2 coat protein; higher = weaker binding; RNA-MaP array; tryptophan 2.4 mM where present
Summary of the method: (§1)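 Designs on Illumina sequencing-chip clusters, transcribed by stalled E. coli RNA polymerase, were exposed to SNAP-549-labelled MS2 coat protein in doubling steps from 0.7 or 1.5 nM up to 3 µM, without and then with constant ligand. The buffer held 100 mM Tris-HCl pH 7.5, 80 mM KCl, 4 mM MgCl2, BSA, DTT, yeast tRNA and Tween-20. Apparent Kd values are medians of filtered per-cluster binding-curve fits to green signal normalised to red-channel RNA signal and control-cluster median Fmax.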

MS2 coat protein [2] = assay: apparent Kd, MS2 coat protein; higher = weaker binding; RNA-MaP array; theophylline 2 mM where present
Summary of the method: as §1

[3] = designed as: OFF switch for tryptophan, no ligand
[4] = ligand present: tryptophan, designed as: OFF switch for tryptophan
[5] = designed as: ON switch for tryptophan, no ligand
[6] = ligand present: tryptophan, designed as: ON switch for tryptophan
[7] = designed as: ON switch for theophylline, no ligand
[8] = ligand present: theophylline, designed as: ON switch for theophylline
[9] = designed as: OFF switch for theophylline, no ligand
[10] = ligand present: theophylline, designed as: OFF switch for theophylline

| Sequence | apparent Kd (MS2 coat protein [1]; [3]) [nM] | apparent Kd (MS2 coat protein [1]; [4]) [nM] | apparent Kd (MS2 coat protein [1]; [5]) [nM] | apparent Kd (MS2 coat protein [1]; [6]) [nM] | also measured |
| --- | --- | --- | --- | --- | --- |
| AAUGUAUUCCACAUGAGGAUCACCCAUGUGCGAGGACCGGUACGGCCGCCACUCGGUGUUGGGAUCAGUUCUGAAUACAUUAAUG | 15.9 | 47.5 |  |  |  |
| UUUAUAUAGACGGCCGCCACUGGAAUUAAUACAUGAGGAUCACCCAUGUAUAGAGAAUAAUAAUACAGGACCGGGUCUUCAUGAU |  |  | 29.4 | 12 |  |
| UUUGGCGGCGAUCUGGGUUUACCAGAUCGGCGAGGACCGGUACGGCCGCCACUCGUGUUUCUUUGACAUGAGGAUCACCCAUGUA |  |  | 62.5 | 39.1 |  |
| UAAUCCGGUCCUCGAUAACAUGGGUGAAUACGAGGACCGGUACGGCCGCCACUCGAUAACAUGAGGAUCACCCAUGUAAUAAUAA | 85.7 | 84.1 |  |  |  |
| CUCAUCCACGCGGCCGCCACUAUAUUGUGGUGCGAAUGUGUCGUAAUACAUGAGGAUCACCCAUGUAGGACCGGGCGUGGAUGAG | 12.6 | 54.8 |  |  |  |
| AAAUAAACCUCGGCCGCCACUCGCCAUGAGGAUCACCCAUGUAACAUGAGGAUCACCCAUGUACAGAGGACCGGGAGGUCCUAGU |  |  | 73 | 100 |  |
| AACAACUAGUCGGCCGCCACUCAUAAUACAUGAGGAUCACCCAUGUAUACUUGGUUUUUAUAUUUGAGGACCGGGACAGUUGCAU | 11.6 | 10.5 |  |  |  |
| CUAAUUAUAUCGGCCGCCACUUACUCAUGAGGUAACAACAUGAGGAUCACCCAUGUUUGAGGAUCAAGGACCGGGAUAUAAUUAG |  |  | 28.9 | 17 |  |
| AAACAUGAGGAUCACCCAUGUUGAGGAUCACGAGGACCGGUACGGCCGCCACUCGACAUGAGGAUCACCCAUGUGAGGAUCACCC |  |  | 175 | 174 |  |
| AGCAACAAGUCGGCCGCCACUCUUUUUACAUGAGGAUCACCCAUGUUUAUAUCAUGGUCUUAAUAGAGGACCGGGACAGUUGCAU | 37.2 | 54.6 |  |  |  |
| UAUACAUGGUAUAAAUAUAUAUAUAAGAAACGAGGACCGGUACGGCCGCCACUCGUGCCGGAAACAUGAGGAUCACCCAUGUAUU | 37.6 | 22.8 |  |  |  |
| GGAGCUACGUCGGCCGCCACUAGCGGUUAUUACGUGUACAUGAGGAUCACCCAUGUAAUAUGGCUUAGGACCGGGACGUAGCUCC | 22.5 | 27.1 |  |  |  |
| AAUUAUCAGUCGGCCGCCACUGACACAUGAGGAUCACCCAUGUAACUUGGGAUAAAUUUAAUAAACAGGACCGGGACAAAGGCUA | 58.8 | 49.7 |  |  |  |
| UGUCGUAGACAUGAGGAUCACCCAUGUCCACGAGGACCGGUACGGCCGCCACUCGGGAUAUAAACCGUUACGGGUGGGUGGUGUU | 18.8 | 37.3 |  |  |  |
| GACGCAUGAGUUGGAACAGCUCAUGGGUCGCGAGGACCGGUACGGCCGCCACUCGGCUGUACAUGAGGAUCACCCAUGUCAGGGU |  |  | 279 | 550 |  |
| AAUUCCGGGUCGGCCGCCACUGAUAUGGCGAGUCCUCGAACUUACAUGAGGAUCACCCAUGUAAACAGGACCGGGACCGCAUGGG | 18.5 | 49.1 |  |  |  |
| ACGUAGAAGUCGGCCGCCACUGAUUUCAUGUUCAACAUGAGGAUCACCCAUGUACCUUAUGUUAACAGGACCGGGACGUAUACGA |  |  | 298 | 55 |  |
| AUGCAGAACACGGCCGCCACUCAUUGUAGACAUGAGGAUCACCCAUGUAAUAGGGAUAUUUUAUUGAGGACCGGGUGUAAUGCAA |  |  | 51.1 | 28.9 |  |
| GCGGAAUAAUCGGCCGCCACUAUGAUAUAGGAAACUAUAACAUGAGGAUCACCCAUGUAUCCUCAUAGGACCGGGAUUAAAACGC |  |  | 105 | 24.8 |  |
| ACACAAUACAUGAGGAUCACCCAUGUAAAACGAGGACCGGUACGGCCGCCACUCGAAUACUGUAAUCCUCGGAAUAUUAAGUGAA | 41 | 35.3 |  |  |  |

| Sequence | apparent Kd (MS2 coat protein [1]; [3]) [nM] | apparent Kd (MS2 coat protein [1]; [4]) [nM] | apparent Kd (MS2 coat protein [1]; [5]) [nM] | apparent Kd (MS2 coat protein [1]; [6]) [nM] | also measured |
| --- | --- | --- | --- | --- | --- |
| GCAUCCUAGUCGGCCGCCACUGCAAUUGUAGUACUGCUACAUGAACAUGAGGAUCACCCAUGUAGCAGGACCGGGACUAGGAUGC |  |  | 55 | 16.1 |  |
| CUAUAAGUACCGGUCCUCAGAUCCUCAUGACGAGGACCGGUACGGCCGCCACUCGAAACAUGAGGAUCACCCAUGUAAUAACAUU | 19.8 | 20.2 |  |  |  |
| UGUCAGCGAAAGUUGACAUGUCUUACCGGUCGAGGACCGGUACGGCCGCCACUCGAUCUCUCGCACAUGAGGAUCACCCAUGUUG |  |  | 21.4 | 15.1 |  |
| AGCAACUAGUCGGCCGCCACUCAUAUUACAUGAGGAUCACCCAUGUAUACAUGGUUGUUAUAUUUGAGGACCGGGACAGUUGCAU |  |  | 70.4 | 38.1 |  |
| UAACAUGAGGAUCACCCAUGUAAACUAAGUCGAGGACCGGUACGGCCGCCACUCGAAAUUGAAGAAUUGGCGGAAAAUGUAUGUU | 13.9 | 18.9 |  |  |  |
| GGAAUAAUGGCGGCCGCCACUAACUCAUAUACAUCAUGUACAUGAGGAUCACCCAUGUAGGUGUAUAGGACCGGGCCAUAAUUCC | 22.4 | 38.1 |  |  |  |
| UAUAUAUACUCGGCCGCCACUGAGAGAGUCAUGUAAACAUGAGGAUCACCCAUGUAAUAUAUAUACAGGACCGGGAGUAUAUUAA | 15.7 | 13.8 |  |  |  |
| UUACCGUAAGGUAUACCGGUCCACAAUAAUCGAGGACCGGUACGGCCGCCACUCGAUGUGUGAUCACAUGAGGAUCACCCAUGUA |  |  | 265 | 379 |  |
| UGGUACUAGGCGGCCGCCACUGGGUGAUACAUGAGGAUCACCCAUGUUUAAUGCCGAGAGGCAACUAGGACCGGGCCUAGUACAU |  |  | 150 | 689 |  |
| CAGGCUAGGACGGCCGCCACUGUGGCUACGGUACAUGAGGAUCACCCAUGUUUGUGGUUGAUCUACAGGACCGGGUCCUGACACG |  |  | 132 | 483 |  |
| CUUCGCAUAGGAAAACUAUGUGAAGAAAAUCGAGGACCGGUACGGCCGCCACUCGUCCUCAACAUGAGGAUCACCCAUGUAAUAA | 18.3 | 40.1 |  |  |  |
| AUCUUGUACCGUAAUACUUUACGUUGGGAUACCAGCAUGGACCCAUGCCCUUGGCAGCUUUACAUGAGGAUCACCCAUGUUGUAG |  |  |  |  | apparent Kd (MS2 coat protein [2]; [7]): 36.6 nM; apparent Kd (MS2 coat protein [2]; [8]): 32.5 nM |
| GCACUACAUGAGGAUCACCCAUGUGCAGAUACCAGAGGUGUAUGCCUCCCUUGGCAGCUGCGUCGCUCUGGAAACUUAUUGGUUU |  |  |  |  | apparent Kd (MS2 coat protein [2]; [7]): 18.4 nM; apparent Kd (MS2 coat protein [2]; [8]): 22.7 nM |
| UGUAUGUGAUUUGAUACCAGUUCUGCUGGUAAAACAUGAGGAUCACCCAUGUUACUUUGGGACCCUUGGCAGCAAAUCGCAUACU |  |  |  |  | apparent Kd (MS2 coat protein [2]; [7]): 201 nM; apparent Kd (MS2 coat protein [2]; [8]): 13.9 nM |
| ACAUGAGGAUCACCCAUGUGCCGUCUUGAUACCAGACCCGAAGUAGUCCCUUGGCAGCAACUACGUGACGGUCGCCCAUGUGUAG |  |  |  |  | apparent Kd (MS2 coat protein [2]; [9]): 14.2 nM; apparent Kd (MS2 coat protein [2]; [10]): 24 nM |
| AGCAUGUUAUCAGAUACCAGACAUCUUUUUUUACGUAUUACAUGAGGAUCACCCAUGUUGGUCCCUUGGCAGCUGAAAUAUUUCA |  |  |  |  | apparent Kd (MS2 coat protein [2]; [7]): 203 nM; apparent Kd (MS2 coat protein [2]; [8]): 31.9 nM |
| UGAUCCUACAGAGAUACCAGUGCCACUGAGUGACCAGACACAUGAGGAUCACCCAUGUAACACCCUUGGCAGCUCAACUAAAGGG |  |  |  |  | apparent Kd (MS2 coat protein [2]; [7]): 22.2 nM; apparent Kd (MS2 coat protein [2]; [8]): 80.3 nM |
| GGCCGGUGCGCUUUGAAGCGACGGCGUGAUACCAGAUGUAAGAGCGUCCCUUGGCAGCACGUUUACAUGAGGAUCACCCAUGUCU |  |  |  |  | apparent Kd (MS2 coat protein [2]; [7]): 196 nM; apparent Kd (MS2 coat protein [2]; [8]): 131 nM |
| CAGAGCUACCGGGAUACCAGAAUUGGUAUUCCUAUAUUUCUUACAUGAGGAUCACCCAUGUUCCCUUGGCAGCUUGGUAGCUCUG |  |  |  |  | apparent Kd (MS2 coat protein [2]; [9]): 80.9 nM; apparent Kd (MS2 coat protein [2]; [10]): 446 nM |
| GGUGGCGUGACGGAUACCAGCCACCACCGAUAGACCACAUGAGGAUCACCCAUGUUGGGUGGCCCUUGGCAGCUGUCGUGCGGCG |  |  |  |  | apparent Kd (MS2 coat protein [2]; [7]): 230 nM; apparent Kd (MS2 coat protein [2]; [8]): 56.7 nM |
